{
  "source": "paper PMC6226115",
  "about": "(Clinical and Translational Science, 2018)",
  "key": {"[1]": {"test": "Phase I safety and tolerability", "format": "in vivo, human", "how_it_was_run": "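In a nonrandomised, open-label phase I study, healthy men received 5, 10, 25 or 50 mg once daily for 14 days, with CSF sampled through a lumbar catheter. Safety was scored as the number of subjects with adverse events and summarised descriptively.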"}, "[2]": {"conditions": "previously observed; cited from earlier work"}, "glycine in CSF": {"tested_on": "glycine in CSF", "test": "Phase I pharmacodynamics: glycine in CSF", "format": "in vivo, human", "conditions": "for E 14, increase in glycine in CSF from baseline at 14 hours: 14 h after first dose; for E 14, increase in glycine in CSF from baseline at 14 hours / E max, maximum increase in glycine in CSF from baseline / Ratio of AUECdiff, 0–14 (glycine in CSF) / E 312, increase in glycine in CSF from baseline at 312 hours: mean (SD); for E max, maximum increase in glycine in CSF from baseline / Ratio of AUECdiff, 0–14 (glycine in CSF): after first dose; for E 312, increase in glycine in CSF from baseline at 312 hours: before last dose (steady state trough)", "how_it_was_run": "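Healthy male volunteers took 5, 10, 25 or 50 mg orally each morning for 14 days in sequential ascending groups. CSF was drawn by lumbar catheter: three predose samples ~30 min apart, then hourly to 14 h after the first dose. A single lumbar puncture was taken before the day-14 dose. Glycine was measured by validated HPLC-MS/MS as its Marfey's derivative and expressed as % change from baseline (mean of three predose values).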"}, "[3]": {"conditions": "50 mg once daily for 14 days (n = 5)"}, "[4]": {"conditions": "total on-treatment, all doses (n = 25)"}},
  "note": "“And” between values parts separate entries of the source, which are not always exact repeats. Equal entries are not always repeated. “Also recorded” adds a separate entry of the source.",
  "data": [
    {"smiles": "C[C@@H](Oc1ccc(S(C)(=O)=O)cc1C(=O)N1C[C@@H]2C[C@]2(c2cc(C(F)(F)F)on2)C1)C(F)(F)F", "note": "[BI 425809]", "values": [
      {"measurement": "Back pain, subjects with AE", "setting": "[1]; [3]", "value": "1 (20.0) n (%)"},
      {"measurement": "Catheter site pain, subjects with AE", "setting": "[1]; [3]", "value": "0 n (%)"},
      {"measurement": "Diarrhea, subjects with AE", "setting": "[1]; [3]", "value": "0 n (%)"},
      {"measurement": "Dizziness, subjects with AE", "setting": "[1]; [3]", "value": "0 n (%)"},
      {"measurement": "Dry mouth, subjects with AE", "setting": "[1]; [3]", "value": "0 n (%)"},
      {"measurement": "Fatigue, subjects with AE", "setting": "[1]; [3]", "value": "1 (20.0) n (%)"},
      {"measurement": "Gingivitis, subjects with AE", "setting": "[1]; [3]", "value": "0 n (%)"},
      {"measurement": "Muscle spasms, subjects with AE", "setting": "[1]; [3]", "value": "0 n (%)"},
      {"measurement": "Musculoskeletal stiffness, subjects with AE", "setting": "[1]; [3]", "value": "0 n (%)"},
      {"measurement": "Nasopharyngitis, subjects with AE", "setting": "[1]; [3]", "value": "1 (20.0) n (%)"},
      {"measurement": "Nausea, subjects with AE", "setting": "[1]; [3]", "value": "0 n (%)"},
      {"measurement": "Neck pain, subjects with AE", "setting": "[1]; [3]", "value": "1 (20.0) n (%)"},
      {"measurement": "Paraesthesia, subjects with AE", "setting": "[1]; [3]", "value": "0 n (%)"},
      {"measurement": "Procedural headache, subjects with AE", "setting": "[1]; [3]", "value": "3 (60.0) n (%)"},
      {"measurement": "Procedural pain, subjects with AE", "setting": "[1]; [3]", "value": "0 n (%)"},
      {"measurement": "Somnolence, subjects with AE", "setting": "[1]; [3]", "value": "0 n (%)"},
      {"measurement": "Tension headache, subjects with AE", "setting": "[1]; [3]", "value": "0 n (%)"},
      {"measurement": "Total with AEs (treatment-emergent)", "setting": "[1]; [3]", "value": "4 (80.0) n (%)"},
      {"measurement": "Upper abdominal pain, subjects with AE", "setting": "[1]; [3]", "value": "0 n (%)"},
      {"measurement": "Vomiting, subjects with AE", "setting": "[1]; [3]", "value": "0 n (%)"},
      {"measurement": "Wound, subjects with AE", "setting": "[1]; [3]", "value": "0 n (%)"},
      {"measurement": "AEs of special interest, deaths, serious AEs on-treatment", "setting": "[1]; healthy male volunteers, 5 to 50 mg for 14 days", "value": "no protocol‐specified AEs of special interest, deaths, or other serious AEs reported"},
      {"measurement": "Safety and tolerability (in words)", "setting": "[1]; healthy male volunteers, multiple oral doses 5 to 50 mg for 14 days", "value": "safe and well tolerated; also recorded: generally well tolerated; also recorded: well tolerated, with no indication of safety concerns"},
      {"measurement": "Subjects reporting back pain", "setting": "[1]; of the 25 subjects treated (8 subjects)", "value": 32.0, "unit": "%"},
      {"measurement": "Subjects reporting procedural headache", "setting": "[1]; of the 25 subjects treated (16 subjects)", "value": 64.0, "unit": "%"},
      {"measurement": "Subjects reporting at least one treatment-emergent AE", "setting": "[1]; of the 25 subjects treated (22 subjects)", "value": 88.0, "unit": "%"},
      {"measurement": "Abdominal pain, subjects with AE", "setting": "[1]; [4]", "value": "1 (4.0) n (%)"},
      {"measurement": "Back pain, subjects with AE", "setting": "[1]; [4]", "value": "8 (32.0) n (%)"},
      {"measurement": "Catheter site pain, subjects with AE", "setting": "[1]; [4]", "value": "1 (4.0) n (%)"},
      {"measurement": "Diarrhea, subjects with AE", "setting": "[1]; [4]", "value": "1 (4.0) n (%)"},
      {"measurement": "Dizziness, subjects with AE", "setting": "[1]; [4]", "value": "2 (8.0) n (%)"},
      {"measurement": "Dry mouth, subjects with AE", "setting": "[1]; [4]", "value": "1 (4.0) n (%)"},
      {"measurement": "Fatigue, subjects with AE", "setting": "[1]; [4]", "value": "2 (8.0) n (%)"},
      {"measurement": "Gingivitis, subjects with AE", "setting": "[1]; [4]", "value": "1 (4.0) n (%)"},
      {"measurement": "Muscle spasms, subjects with AE", "setting": "[1]; [4]", "value": "1 (4.0) n (%)"},
      {"measurement": "Musculoskeletal stiffness, subjects with AE", "setting": "[1]; [4]", "value": "1 (4.0) n (%)"},
      {"measurement": "Nasopharyngitis, subjects with AE", "setting": "[1]; [4]", "value": "1 (4.0) n (%)"},
      {"measurement": "Nausea, subjects with AE", "setting": "[1]; [4]", "value": "5 (20.0) n (%)"},
      {"measurement": "Neck pain, subjects with AE", "setting": "[1]; [4]", "value": "3 (12.0) n (%)"},
      {"measurement": "Paraesthesia, subjects with AE", "setting": "[1]; [4]", "value": "1 (4.0) n (%)"},
      {"measurement": "Procedural headache, subjects with AE", "setting": "[1]; [4]", "value": "16 (64.0) n (%)"},
      {"measurement": "Procedural pain, subjects with AE", "setting": "[1]; [4]", "value": "1 (4.0) n (%)"},
      {"measurement": "Somnolence, subjects with AE", "setting": "[1]; [4]", "value": "1 (4.0) n (%)"},
      {"measurement": "Tension headache, subjects with AE", "setting": "[1]; [4]", "value": "1 (4.0) n (%)"},
      {"measurement": "Total with AEs (treatment-emergent)", "setting": "[1]; [4]", "value": "22 (88.0) n (%)"},
      {"measurement": "Upper abdominal pain, subjects with AE", "setting": "[1]; [4]", "value": "1 (4.0) n (%)"},
      {"measurement": "Vomiting, subjects with AE", "setting": "[1]; [4]", "value": "4 (16.0) n (%)"},
      {"measurement": "Wound, subjects with AE", "setting": "[1]; [4]", "value": "1 (4.0) n (%)"},
      {"measurement": "Subjects who discontinued due to AEs", "setting": "[1]; two subjects of 25 (5-mg and 10-mg dose groups), AEs not considered drug-related", "value": 8.0, "unit": "%"},
      {"measurement": "Attainment of steady state after administration", "setting": "[2]", "value": "≤ 8", "unit": "days"},
      {"measurement": "Half-life", "setting": "[2]", "value": "~ 40 hours"},
      {"measurement": "E 14, increase in glycine in CSF from baseline at 14 hours", "setting": "glycine in CSF; 5 mg, N = 6", "value": "18.0 (32.1) %"},
      {"measurement": "E max, maximum increase in glycine in CSF from baseline", "setting": "glycine in CSF; 5 mg, N = 6", "value": "35.3 (26.4) %"},
      {"measurement": "Ratio of AUECdiff, 0–14 (glycine in CSF)", "setting": "glycine in CSF; 5 mg, N = 6", "value": "16.0 (17.4) %"},
      {"measurement": "E 312, increase in glycine in CSF from baseline at 312 hours", "setting": "glycine in CSF; 10 mg once daily, N = 4", "value": "57% and 57.0 (48.3) %"},
      {"measurement": "E 14, increase in glycine in CSF from baseline at 14 hours", "setting": "glycine in CSF; 10 mg, N = 6", "value": "39.8 (14.5) %"},
      {"measurement": "E max, maximum increase in glycine in CSF from baseline", "setting": "glycine in CSF; 10 mg, N = 6", "value": "62.3 (15.3) %"},
      {"measurement": "Ratio of AUECdiff, 0–14 (glycine in CSF)", "setting": "glycine in CSF; 10 mg, N = 6", "value": "37.0 (12.1) %"},
      {"measurement": "E 312, increase in glycine in CSF from baseline at 312 hours", "setting": "glycine in CSF; 25 mg once daily, N = 6", "value": "38% and 37.9 (45.8) %"},
      {"measurement": "E 14, increase in glycine in CSF from baseline at 14 hours", "setting": "glycine in CSF; 25 mg, N = 6", "value": "60.9 (60.7) %"},
      {"measurement": "Ratio of AUECdiff, 0–14 (glycine in CSF)", "setting": "glycine in CSF; 25 mg, N = 6", "value": "53.0 (30.5) %"},
      {"measurement": "E max, maximum increase in glycine in CSF from baseline", "setting": "glycine in CSF; 25 mg, N = 8", "value": "136 (107) %"},
      {"measurement": "E 312, increase in glycine in CSF from baseline at 312 hours", "setting": "glycine in CSF; 50 mg once daily, N = 5", "value": "123% and 123 (52.5) %"},
      {"measurement": "E 14, increase in glycine in CSF from baseline at 14 hours", "setting": "glycine in CSF; 50 mg, N = 5", "value": "50.6 (33.8) %"},
      {"measurement": "E max, maximum increase in glycine in CSF from baseline", "setting": "glycine in CSF; 50 mg, N = 5", "value": "91.9 (89.9) %"},
      {"measurement": "Ratio of AUECdiff, 0–14 (glycine in CSF)", "setting": "glycine in CSF; 50 mg, N = 5", "value": "47.0 (35.3) %"},
      {"measurement": "Time at which CSF glycine levels reached their maximum", "setting": "glycine in CSF; healthy volunteers, single oral doses, over dose groups", "value": "6 to 10", "unit": "h"}
    ]}
  ]
}
